NR1D1 modulator: modulators of human Rev-erb alpha DNA binding; P20393; Rev-erbα–FITC-DNA binding, fluorescence polarization, 90 min; activity, % at 10 µM; actives 0.79% (n = 370,000); AID 1259318;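 active = activity above about 14%, limit read from the data; passing the limit was not always enough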;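 note: 0% = DMSO wells with 35 nM protein and 100% = DMSO wells with 750 nM protein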
MC4R barr agon: activates human MC4R beta-arrestin recruitment; P32245; U2OS MC4R beta-arrestin complementation, luminescence; percent of melanotan II response, DMSO zero; activation, % at 8.9 µM; actives 0.98% (n = 360,000);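 active = activation above a per-plate cutoff, the mean activation of sample wells on that plate plus 3 SD, cut at about 8% in these data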
NR2E3 ag-1: agonists of human nuclear receptor NR2E3 | GST-NR2E3/biotin-RetCOR TR-FRET, 1536-well | inhibition of corepressor binding, % at 4.78 µM | actives 0.12% (n = 320,000) | AID 2300;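 active = percent inhibition above the cutoff of mean plus 3 SD of all tested compounds, set per screening campaign, cut at about 20% in these data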;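 note: 0% = DMSO wells and 100% = biotin wells as full block of FRET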
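System: GST-tagged NR2E3 plus biotinylated RetCOR corepressor; Buffer or medium: pH 7.5 Tris-based buffer; Probe or stimulus: RetCOR corepressor, biotinylated, 7 nM; Doses: compound at 4.8 µM, single dose; Schedule: 5 h incubation at 4 °C; Technique: time-resolved FRET; Evaluation: percent inhibition of TR-FRET ratio; Replication: one well per compound, singlicate testing.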
PG9 binder: binds the HIV-1 gp120 antibody PG9; TR-FRET gp120-PG9 antibody binding; actives 0.43% (n = 360,000); AID 624416; inhibition, % at 6.7 µM; in the data active = inhibition above about 8.5%
NR2E3 ag-2: human photoreceptor-specific nuclear receptor agonism. CHO-S Gal4-NCOR/VP16-NR2E3 two-hybrid, luciferase. inhibition of corepressor binding, % at 3.98 µM. actives 0.35% (n = 360,000);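 active = inhibition above the mean of all tested compounds plus 3 SD, cut at about 70% in these data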;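 note: 0% = DMSO with NR2E3 transfected cells and 100% = cells lacking NR2E3 construct; higher means lower luciferase signal from less NR2E3 corepressor binding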
MC4R antag cAMP: human MC4R antagonism in cAMP assay. P32245. MC4R-expressing cells, MTII-stimulated cAMP, LANCE TR-FRET. inhibition, % at 6.5 µM. actives 0.48% (n = 360,000). AID 540295;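 active = inhibition above its plate's cutoff, the mean of tested wells on that plate plus 3 SD, cut at about 29% in these data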;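 note: 0% = Melanotan II alone and 100% = Melanotan II plus saturating MCL0020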
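System: U2OS-MC4R stable cell line; Technique: Eu-cAMP/anti-cAMP TR-FRET, emission 671 nm; Repeats: single well per compound; Also added: Melanotan II; Dosing: one concentration, 6.5 µM nominal; Schedule: 30-min compound, 1-h challenge, 1-h detection, room temperature.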
NR2E3 agonist cf: confirmation of human NR2E3 nuclear receptor agonists | shares compounds with NR2E3 ag-1 | actives 39% (n = 360) | cell-free NR2E3 corepressor release, TR-FRET, 5 h | activation (reported as inhibition), % at 3.98 µM | AID 2379; in the data active = activation above about 20%
PPARg-NCOR2 ag: releases PPARgamma from NCOR2 in NR2E3 counter-screen; shares compounds with NR2E3 ag-1; TR-FRET PPARg-NCOR2 coregulator interaction, biochemical; inhibition, % at 3.98 µM; actives 45% (n = 360); AID 504787; in the data active = inhibition above about 20%;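 note: 0% = DMSO vehicle and 100% = wells without protein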
Starred values were filed as active, the others as inactive; . = no result shown. This is a sample that favours compounds with a hit; in the whole collection about 2.7% have one here.

SMILES	NR1D1 modulator	MC4R barr agon	NR2E3 ag-1	PG9 binder	NR2E3 ag-2	MC4R antag cAMP	NR2E3 agonist cf	PPARg-NCOR2 ag
Cc1ccc(C2C(C(N)=S)=C(N)OC3=C2C(=O)CC(C)(C)C3)cc1 (centres undefined)	1.8	-3.5	26.4*	-1.8	-1.2	17.1	-0.6	64.8*
Nc1ncnc2c1ncn2Cc1ccccc1	-2.7	-2.9	-0.5	0.7	2.5	15.2	.	.
O=C(C1=C(O)C(=O)N(CCN2CCOCC2)C1c1cccnc1)c1cc2ccccc2o1 (centres undefined)	-0.4	-1.6	32.4*	3.4	-2.2	5.6	4.7	3.6
CCOC(=O)c1c(NC(=O)c2ccoc2C)sc(C(=O)N(C)C)c1C	-1.6	-1.6	-1.1	1.2	-6.8	-1.4	.	.
CCc1cccc(NC(=O)CCCCCC2NC(=O)NC2C)c1 (centres undefined)	-5.5	0.7	86.0*	-2.9	-7.1	2.6	90.3*	91.7*
CC(=O)Nc1ccc(NC(=O)CSc2nnc(-c3cc4ccccc4o3)n2C)cc1	2.8	-1.0	3.9	-0.6	18.7	7.6	.	.
O=C(C1=C(O)C(=O)N(CCN2CCOCC2)C1c1cccs1)c1cc2ccccc2o1 (centres undefined)	-3.7	-2.3	30.5*	5.6	-32.9	26.8	30.9*	33.9*
Cc1ccc(CSCCNC(=O)c2ccc(N(C)S(=O)(=O)c3ccccc3)cc2)cc1	-3.1	1.3	21.5*	-0.5	24.9	13.6	-10.0	4.1
COc1ccc(C(c2c(C)[nH]n(-c3ccccc3)c2=O)c2c(C)[nH]n(-c3ccccc3)c2=O)cc1OC	0.6	-1.8	29.7*	-1.6	-15.6	2.2	-11.8	38.9*
COc1cccc(C(=O)Nc2ccc(C(F)(F)F)n(C)c2=O)c1	0.8	0.2	2.9	-1.4	-40.4	12.3	.	.
Cc1ccc(C(=O)C2=C(O)C(=O)N(Cc3cccnc3)C2c2ccc(Cl)c(Cl)c2)o1 (centres undefined)	.	-0.8	31.9*	.	-3.8	-2.0	23.1*	20.4*
COc1cccc2c1NC(C(=O)O)C1CC=CC21 (centres undefined)	.	0.4	22.5*	.	-0.1	-0.5	5.4	13.9
CCOc1ccccc1-c1nc(-c2ccc(NC(=O)c3ccc(Br)o3)cc2)no1	4.8	.	-2.6	2.9	.	.	.	.
CC(=O)NC(CCS(C)(=O)=O)C(=O)Nc1ccc(Cl)c(Cl)c1 (centres undefined)	4.2	0.1	19.8*	-0.1	-43.4	4.8	-5.2	-7.0
Cc1cccc(C)c1OCC(=O)Nc1ncn[nH]1	-1.9	-0.4	2.7	-0.3	-18.4	1.1	.	.
CCOc1cc(CNC(=O)CCCn2c(=O)c3cccn3c3cccnc32)cc(OCC)c1OCC	-3.7	-3.3	-0.4	0.9	-10.2	-1.5	.	.
Cc1ccc(C(=O)C2=C(O)C(=O)N(Cc3ccco3)C2c2cccc(Cl)c2)o1 (centres undefined)	10.8	-2.2	31.4*	2.0	3.4	4.0	18.4	11.6
Cc1ccc(-n2c(CCc3nc4ccccc4[nH]3)n[nH]c2=S)cc1	1.5	-0.8	-0.7	0.8	-3.9	7.0	.	.
Cc1c2cc(O)c(=O)cc-2oc2cc(O)c(O)cc12	-23.4	-1.3	39.5*	-3.1	-15.3	-6.8	20.3*	-14.1
Cc1ccc(C(=O)C2=C(O)C(=O)N(Cc3ccco3)C2c2cccc(Br)c2)o1 (centres undefined)	4.8	-2.0	31.3*	4.1	-32.3	18.5	16.5	12.4

Compound activity: PubChem BioAssay, several laboratories
